According to PMC11102597 (Molecular cell, 2023):
Positions count from the first letter of the chain named. Where two headings read alike, the source gives them in different places.

Experiments:
[1] = molecular target: T1, PaMx33-Acb2 (Pseudomonas phage PaMx33, UniProt A0A1C8HPQ3); assay: biochemical; format: binding; conditions: for binding to Acb2 (ITC): WT PaMx33-Acb2
[2] = molecular target: T2, Acb2 protein (PaMx33-Acb2) (Pseudomonas phage PaMx33, UniProt A0A1C8HPQ3); assay: Native gel; format: binding, P. aeruginosa phage PaMx33; conditions: WT PaMx33-Acb2 14.3 μM
[3] = molecular target: T2, Acb2 protein (PaMx33-Acb2); conditions: Figure S1A–B; cited from earlier work
[4] = molecular target: T3, Acb2 T74A mutant (Pseudomonas phage PaMx33, UniProt A0A1C8HPQ3, T74A); assay: ITC binding to PaMx33-Acb2 T74A mutant; parameters: species or system P. aeruginosa phage PaMx33
T3 sequence (A0A1C8HPQ3 1-93 T74A): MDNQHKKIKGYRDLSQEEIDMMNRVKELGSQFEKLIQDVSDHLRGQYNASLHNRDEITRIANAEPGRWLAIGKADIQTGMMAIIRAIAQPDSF

[5] = molecular target: T4, Acb2 R67A mutant (Pseudomonas phage PaMx33, UniProt A0A1C8HPQ3, R67A); assay: ITC binding to PaMx33-Acb2 R67A mutant; parameters: species or system P. aeruginosa phage PaMx33; conditions: in vitro
T4 sequence (A0A1C8HPQ3 1-93 R67A): T3 sequence (A0A1C8HPQ3 1-93 T74A) with R67A, A74T

[6] = molecular target: JBD67-Acb2 (Pseudomonas phage JBD67, UniProt P0DX89); assay: ITC binding to JBD67-Acb2; parameters: species or system P. aeruginosa phage JBD67
[7] = molecular target: T4-Acb2 (Enterobacteria phage T4, UniProt P13314); assay: ITC binding to T4-Acb2; parameters: species or system Escherichia phage T4
[8] = molecular target: T5, D61R mutant of T4-Acb2 (Enterobacteria phage T4, UniProt P13314, D61R); assay: ITC binding to T4-Acb2 D61R mutant; parameters: species or system Escherichia phage T4
T5 sequence (P13314 1-88 D61R): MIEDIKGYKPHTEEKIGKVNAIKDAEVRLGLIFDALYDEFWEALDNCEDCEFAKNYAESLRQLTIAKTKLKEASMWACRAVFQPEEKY

[9] = molecular target: T6, CHI14-Acb2 (Serratia phage CHI14, UniProt A0A1Z1LXK7); assay: ITC binding to CHI14-Acb2
T6 sequence (A0A1Z1LXK7 1-96): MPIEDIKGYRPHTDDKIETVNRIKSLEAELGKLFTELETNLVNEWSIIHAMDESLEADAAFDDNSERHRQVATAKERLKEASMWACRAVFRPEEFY

[10] = molecular target: T7, Y11A Acb2 mutant (Pseudomonas phage PaMx33, UniProt A0A1C8HPQ3, Y11A); assay: Native gel shift assay with Acb2 Y11A mutant; format: binding, P. aeruginosa phage PaMx33
[11] = molecular target: T8, K26A Acb2 mutant (Pseudomonas phage PaMx33, UniProt A0A1C8HPQ3, K26A); assay: Native gel shift assay with Acb2 K26A mutant; format: binding, P. aeruginosa phage PaMx33
[12] = molecular target: T1, PaMx33-Acb2; assay: HPLC analysis of cA3 binding and release by Acb2; parameters: species or system P. aeruginosa phage PaMx33
[13] = molecular target: NucC (Pseudomonas aeruginosa, UniProt P0DTF8); assay: In vitro NucC activity assay; format: biochemical, P. aeruginosa strain ATCC 27853 (Pa278); conditions: cA3 5 nM
[14] = molecular target: T6, CHI14-Acb2; assay: Native gel shift assay with CHI14-Acb2; format: binding
Method in brief: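 Recombinant Acb2, expressed in E. coli BL21 (DE3) with 12 h induction at 18°C, was purified as a His6-SUMO fusion on Ni-NTA, cut with Ulp1, then gel-filtered in 10 mM Tris-HCl pH 8.0, 500 mM NaCl, 5 mM DTT. Protein (14.3 μM) was preincubated 10 min at 18°C with cyclic dinucleotides (1.8, 3.6, 7.2 μM). Samples were run on 5% native polyacrylamide gels and stained with Coomassie blue.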

[15] = molecular target: T1, PaMx33-Acb2; conditions: WT Acb2; cited from earlier work
[16] = molecular target: T7, Y11A Acb2 mutant; conditions: method not stated here; cited from earlier work
[17] = molecular target: T8, K26A Acb2 mutant; conditions: method not stated here; cited from earlier work
[18] = molecular target: the molecule itself; assay: crystal structure
[19] = molecular target: T9, NucC (Pseudomonas aeruginosa, UniProt P0DTF8); assay: In vitro NucC activity assay; format: biochemical, P. aeruginosa strain ATCC 27853 (Pa278); conditions: NucC 10 nM, cA3 5 nM, Acb2 50 nM
T9 sequence (P0DTF8 whole entry, looked up): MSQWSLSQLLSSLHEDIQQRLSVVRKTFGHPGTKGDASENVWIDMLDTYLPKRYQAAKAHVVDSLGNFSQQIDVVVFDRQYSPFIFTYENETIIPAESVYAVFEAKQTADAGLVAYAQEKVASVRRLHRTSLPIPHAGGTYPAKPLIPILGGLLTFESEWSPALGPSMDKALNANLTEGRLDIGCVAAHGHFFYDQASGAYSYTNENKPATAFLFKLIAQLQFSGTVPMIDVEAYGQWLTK

T2 sequence (A0A1C8HPQ3 whole entry): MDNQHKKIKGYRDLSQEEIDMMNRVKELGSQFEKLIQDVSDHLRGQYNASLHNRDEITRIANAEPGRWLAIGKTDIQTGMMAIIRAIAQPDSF
T1 sequence (A0A1C8HPQ3 whole entry): as above
Chain of T4-Acb2 (P13314 whole entry): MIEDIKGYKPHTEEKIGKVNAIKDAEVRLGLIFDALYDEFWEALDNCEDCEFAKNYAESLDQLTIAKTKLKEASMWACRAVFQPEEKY
T8 sequence (A0A1C8HPQ3 whole entry K26A): as the sequence (A0A1C8HPQ3 whole entry) above, with K26A counted along it
T7 sequence (A0A1C8HPQ3 whole entry Y11A): as the sequence (A0A1C8HPQ3 whole entry) above, with Y11A counted along it
Chain of JBD67-Acb2 (P0DX89 whole entry): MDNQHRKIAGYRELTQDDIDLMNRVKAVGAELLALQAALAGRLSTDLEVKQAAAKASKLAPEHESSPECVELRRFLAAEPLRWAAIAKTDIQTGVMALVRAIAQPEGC

## Nc1nc2c(ncn2[C@@H]2O[C@@H]3COP(=O)(O)O[C@@H]4[C@H](O)[C@@H](COP(=O)(O)O[C@H]3[C@H]2O)O[C@H]4n2cnc3c(N)ncnc32)c(=O)[nH]1 [3’,2’-cGAMP]
[1]
  Kd: ~298 nM
[2]
  shift of the Acb2 protein / binding (native gel): significant shift

## Nc1ccn([C@@H]2O[C@@H]3COP(=O)(O)O[C@H]3[C@H]2O)c(=O)n1 [cCMP]
[1]
  binding to Acb2 (ITC): does not bind
[2]
  shift of the Acb2 protein / binding (native gel): does not bind

## O=c1ccn([C@@H]2O[C@@H]3COP(=O)(O)O[C@H]4[C@@H](O)[C@H](n5ccc(=O)[nH]c5=O)O[C@@H]4COP(=O)(O)O[C@H]3[C@H]2O)c(=O)[nH]1 [3’,3’-cUU, 3’,3’-c-di-UMP]
[3]
  binding to Acb2 (previous work): binds

## Nc1ncnc2c1ncn2[C@@H]1O[C@@H]2COP(=O)(O)O[C@H]3[C@@H](O)[C@H](n4cnc5c(N)ncnc54)O[C@@H]3COP(=O)(O)O[C@H]3[C@@H](O)[C@H](n4cnc5c(N)ncnc54)O[C@@H]3COP(=O)(O)O[C@H]2[C@H]1O [cA3, 3’3’3’-cyclic AMP-AMP-AMP]
[1]
  Kd: ~1.5 nM
[4]
  Kd: ~291 nM
[5]
  binding (ITC): abolished
[6]
  Kd: ~3.5 nM
[7]; T4-Acb2
  binding (ITC): does not bind
[8]
  binding (ITC): unable to bind
[9]; CHI14-Acb2
  binding (ITC): does not bind
[2]
  shift of the Acb2 protein / binding (native gel): significant shift
[10]
  binding / shift (native gel): significant shift
[11]
  binding / shift (native gel): significant shift
[12]; 40 μM Acb2, 4 μM cA3
  remaining cA3 after incubation with Acb2 (HPLC): depletes any detectable molecules
[12]; proteinase K treatment
  cA3 after proteolysis of Acb2 (HPLC): released back into the buffer unmodified
[13]; NucC 10 nM
  DNA cleavage activity of NucC: activates
[13]; Acb2 50 nM, proteinase K 1 μM
  NucC activity with cA3 released after proteolysis of WT Acb2: again activated

## Nc1ncnc2c1ncn2[C@@H]1O[C@@H]2COP(=O)(O)O[C@H]3[C@@H](O)[C@H](n4cnc5c(N)ncnc54)O[C@@H]3COP(=O)(O)O[C@H]2[C@H]1O [3’,3’-cAA, c-di-AMP]
[3]
  binding to Acb2 (previous work): binds

## Nc1nc2c(ncn2[C@@H]2O[C@@H]3COP(=O)(O)O[C@H]4[C@@H](O)[C@H](n5cnc6c(N)ncnc65)O[C@@H]4COP(=O)(O)O[C@H]3[C@H]2O)c(=O)[nH]1 [3’,3’-cGAMP]
[6]
  Kd: ~99 nM
[7]
  Kd: ~84.4 nM
[9]
  Kd: ~62.4 nM
[14]
  shift of the CHI14-Acb2 protein (native gel): almost no shift
[15]
  Kd: ~87 nM
[3]
  binding to Acb2 (previous work): binds
[16]
  binding to Y11A Acb2 mutant: lose their binding
[17]
  binding to K26A Acb2 mutant: lose their binding

## Nc1ncnc2c1ncn2[C@@H]1O[C@@H]2COP(=O)(O)O[C@H]3[C@@H](O)[C@H](n4cnc5c(N)ncnc54)O[C@@H]3COP(=O)(O)O[C@H]3[C@@H](O)[C@H](n4cnc5c(N)ncnc54)O[C@@H]3COP(=O)(O)O[C@H]3[C@@H](O)[C@H](n4cnc5c(N)ncnc54)O[C@@H]3COP(=O)(O)O[C@H]3[C@@H](O)[C@H](n4cnc5c(N)ncnc54)O[C@@H]3COP(=O)(O)O[C@H]3[C@@H](O)[C@H](n4cnc5c(N)ncnc54)O[C@@H]3COP(=O)(O)O[C@H]2[C@H]1O [cA6]
[2]
  shift of the Acb2 protein / binding (native gel): does not shift

## Nc1nc2c(ncn2[C@@H]2O[C@@H]3COP(=O)(O)O[C@H]4[C@@H](O)[C@H](n5ccc(=O)[nH]c5=O)O[C@@H]4COP(=O)(O)O[C@H]3[C@H]2O)c(=O)[nH]1 [3’,3’-cUG, 3’,3’-c-UMP-GMP]
[3]
  binding to Acb2 (previous work): binds

## Nc1nc2c(ncn2[C@@H]2O[C@@H]3COP(=O)(O)O[C@H]4[C@@H](O)[C@H](n5cnc6c(N)ncnc65)O[C@@H]4COP(=O)(O)O[C@H]4[C@@H](O)[C@H](n5cnc6c(N)ncnc65)O[C@@H]4COP(=O)(O)O[C@H]3[C@H]2O)c(=O)[nH]1 [cAAG, 3’3’3’-cAAG]
[1]
  Kd: ~2.7 nM
[2]
  shift of the Acb2 protein / binding (native gel): significant shift

## O=c1ccn([C@@H]2O[C@@H]3COP(=O)(O)O[C@H]3[C@H]2O)c(=O)[nH]1 [cUMP]
[1]
  binding to Acb2 (ITC): does not bind
[2]
  shift of the Acb2 protein / binding (native gel): does not bind

B1: Acb2 from P. aeruginosa phage PaMx33 (natural protein, Pseudomonas aeruginosa phage PaMx33, UniProt A0A1C8HPQ3 1-93, looked up)
chain: T3 sequence (A0A1C8HPQ3 1-93 T74A) with A74T
[18]
  stoichiometry N: 6

B2: WT Acb2: anti-CBASS protein Acb2 from P. aeruginosa phage PaMx33, cyclic oligonucleotide sponge (protein)
chain: T3 sequence (A0A1C8HPQ3 1-93 T74A) with A74T
modifications: left off: His6-SUMO, end not stated, cleaved
[19]
  effect on cA3-activated NucC activity: significantly decreased
